This passage reports Activity and 1/Km results from ChEMBL document CHEMBL1212715, “Ligand-directed tosyl chemistry for protein labeling in vivo” (Nat Chem Biol, 2009).

In series [1] the target is Carbonic anhydrase 2 (Homo sapiens) (UniProt P00918). Put plainly: Binding affinity to human 7-diethylaminocoumarin labelled carbonic anhydrase2 after 48 hrs by SDS-PAGE/fluorescence gel imaging. In short, it runs like this: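 Purified human CAII (40 µM) was incubated with the Dc-tosyl reagent (80 µM) in 50 mM HEPES, pH 7.2, at 37 °C. Control reactions held EZA (400 µM) or GSH (10 mM). Samples were resolved by SDS-PAGE, read by in-gel fluorescence imaging, then stained with CBB.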

Series [2] has the same target. Put plainly: Activity at human carbonic anhydrase2 assessed as hydrolysis of p- nitrophenyl acetate.
Series [3] is described as follows: Toxicity in human RBC assessed as hemolysis. In kind it is cell-based. The settings on record: erythrocyte.
The target in series [4] is Carbonic anhydrase 2 (Mus musculus) (UniProt P00920). Put plainly: Binding affinity to endogenously expressed carbonic anhydrase2 in Slc:ICR mouse using syreptavidin-horseradish peroxidase conjugate by Western blot analysis. In short, it runs like this:
(§1)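 Male SPF Slc:ICR mice, 8 weeks old, received the biotin probe intravenously (100 µM in 0.5 mL PBS), and tail-vein blood was drawn at 4, 8 and 20 h. For ex vivo runs, EDTA-treated whole blood was diluted two-fold in PBS and held with 5 µM probe, ±500 µM EZA, at 35 °C for 20 h. Lysis used NP-40 buffer with 0.5 mM EZA, followed by 15% SDS-PAGE and PVDF blotting. Biotin was detected with SAv-HRP chemiluminescence; the membrane was reprobed with anti-mouse CAII plus anti-goat IgG-HRP.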

For series [5] the target is unchanged. The series is described as follows: Binding affinity to endogenously expressed carbonic anhydrase2 in Slc:ICR mouse using anti-mouse CA2 antibody by Western blot analysis. The gist of the method: as §1
A general note: A western blot detects proteins with antibodies after separation by electrophoresis.

The next series deals with Jurkat. The series is described as follows: Cytotoxicity against in human Jurkat cells after 18 hrs by MTT assay. It counts as cell-based. The gist of the method:
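Jurkat cells, maintained in RPMI 1640 with 10% FBS at 37 °C under 5% CO2, were treated at 4 × 10^6 cells per 1 mL serum-free RPMI 1640 with probe (4 µM) at 37 °C for 18 h. Viability was read by MTT assay.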
In general terms: Formazan colour is commonly taken as a measure of viable cells.

In series [6] the target is Peptidyl-prolyl cis-trans isomerase FKBP1A (Homo sapiens) (UniProt P62942). The series is described as follows: Binding affinity to human FKBP12 in Jurkat cells at 11 uM after 24 hrs using anti-human FKBP12 antibody. In kind it is cell-based. Particulars: 4 uM, in the assay text read “at 4 uM after 18 hrs” for “at 11 uM after 24 hrs”.

Molecules are shown by their SMILES. The source made the active and inactive calls. The rule behind the calls is not given here.

Peptidyl-prolyl cis-trans isomerase FKBP1A (Homo sapiens), sequence (P62942 whole entry): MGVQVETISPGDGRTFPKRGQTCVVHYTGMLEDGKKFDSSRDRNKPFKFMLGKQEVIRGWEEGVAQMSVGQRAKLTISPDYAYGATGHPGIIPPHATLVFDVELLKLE

With `CCN(CC)c1ccc2cc(C(=O)NCCOCCOS(=O)(=O)c3cccc(C(=O)NCCCCCNC(=O)c4ccc(S(N)(=O)=O)cc4)c3)c(=O)oc2c1`, the Activity in series [1] is 75%; in series [3], “Non-toxic”. In series [2], the 1/Km was 2.38 ×10² /M.

Regarding `O=C(CCCC[C@@H]1SC[C@@H]2NC(=O)N[C@@H]21)NCCOCCOCCOS(=O)(=O)c1cccc(C(=O)NCCCCCNC(=O)c2ccccc2)c1`, the result in series [4] and in series [5] was inactive.

For the compound `NS(=O)(=O)c1ccc(C(=O)NCCCCCNC(=O)c2cccc(S(=O)(=O)OCCOCCOCCNC(=O)CCCC[C@@H]3SC[C@@H]4NC(=O)N[C@@H]43)c2)cc1`, the outcome in series [4] and in series [5] was Active.

With `CCC(C)(C)C(=O)C(=O)N1CCCC[C@H]1C(=O)O[C@H](CCc1ccc(OC)c(OC)c1)c1cccc(OCC(=O)NCCNC(=O)c2cccc(S(=O)(=O)OCCOCCOCCNC(=O)CCCC[C@@H]3SC[C@@H]4NC(=O)N[C@@H]43)c2)c1`, in the series with Jurkat, the Activity entry is given as “Non-toxic”. The outcome in series [6] was Active.
